Bridge positions count the residues as written; N and C are the ends. Ends that are not written are not given here.
Legend:
NMR relaxation = assay type: physicochemical; conditions: 90:10 H2O/D2O
[1] = Sedimentation velocity analytical ultracentrifugation; assay type: physicochemical; conditions: for sedimentation coefficient (s20,w), DCDT+ analysis: 20 °C
Outline: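 An-50 Ti rotor, double-sector charcoal-epon cells, interference or absorbance optics. 400 μL peptide sample against buffer reference, prepared just before the run, pH set with 1 N HCl. Buffers: 10 mM sodium phosphate (pH 7, 6, 4, 2; NaCl 50, 150, 500 mM) and 20 mM Tris-HCl or HEPES pH 7, ± 50 mM MgCl2/CaCl2. Fitting used c(s) Lamm and g(s*) from 22–26 scans, with modelled monomer/dimer/tetramer S-values.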

[2] = Sedimentation equilibrium analytical ultracentrifugation; assay type: physicochemical
Outline: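 Absorbance optics at 280 nm, 20 °C, An-50 Ti rotor. Samples were 400 μL of the oxidized peptide in 10 mM sodium phosphate, pH set with 1 N HCl: pH 8 (183, 230, 283 μM), pH 7 (165–288 μM), pH 6 (210, 330 μM), pH 4 (236, 288 μM), pH 2 (189, 238, 293 μM). Buffer viscosity, density and partial specific volume were computed for 20 °C.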

HD5ox = conditions: SPR, pH 7.4, 150 mM NaCl; cited from earlier work
AUC = target: the molecule itself; assay: AUC

Molecule | molecular weight estimated from TRACT Tc (NMR relaxation; 340 μM 13C,15N-HD5ox, pH 4) | rotational correlation time Tc, [15N,1H]-TRACT method (NMR relaxation; 340 μM 13C,15N-HD5ox, pH 4 (TFA)) | oligomerization state under the NMR sample conditions (NMR relaxation; 340 μM, pH 4, unbuffered) | effect of Mg(II) and Ca(II) on the sedimentation coefficient ([1]; 50 mM MgCl2 or CaCl2 in 20 mM Tris-HCl or HEPES buffer, pH 7.0) | minimum frictional ratio (f/f0) ([1]; Equation 2, ssphere/s20,w, all buffers) | oligomeric form from comparison of experimental and calculated S-values ([1]; aqueous buffer at neutral pH, concentrations ≥30 μM) | sedimentation coefficient (s20,w), DCDT+ analysis ([1]; pH 2.0, 10 mM sodium phosphate buffer, 194 μM) | sedimentation coefficient (s20,w), DCDT+ analysis ([1]; pH 4.0, 10 mM sodium phosphate buffer, 131 μM) | sedimentation coefficient (s20,w), DCDT+ analysis ([1]; pH 6.0, 10 mM sodium phosphate buffer, 161 μM) | sedimentation coefficient (s20,w), DCDT+ analysis ([1]; pH 7.0, 10 mM sodium phosphate buffer) | effect of NaCl on the sedimentation coefficient ([1]; up to 500 mM NaCl, pH 7, 10 mM sodium phosphate buffer) | best-fit molecular weight by sedimentation equilibrium ([2]; pH 2.0, 10 mM sodium phosphate buffer, 189-293 μM, 20 °C) | oligomeric molecular weight to which the sedimentation equilibrium fit converged ([2]; pH 4.0, 6.0 and 8.0, 10 mM sodium phosphate buffer) | HD5ox concentration above which evidence for higher-order oligomers was reported (HD5ox) | Kd (AUC) | stoichiometry N (AUC)
Human defensin 5 (ATCYCRTGRCATRESLSGVCEISGRLYRLCCR; disulfide 10-30, 5-20, 3-31; also: 15N or 13C,15N labelled in NMR samples) [HD5ox] | ca. 6.8 kDa | ca. 4.1 ns | dimer | negligible impact | ~ 1.2 | tetrameric | 1.0 S | 1.2 S | 1.6 S | 1.8 S | no effect | 7,079 Da | tetrameric | > 8 µM |  | 
ATCYCRTGRCATRESLSGVCEISGRLYRLCCR (peptide, UniProt Q01523 63-94, looked up, disulfide 10-30, 5-20, 3-31; also: 15N or 13C,15N labelled in NMR samples) [Human defensin 5, oxidized form (HD5ox)] |  |  |  |  |  |  |  |  |  |  |  |  |  |  | < 30 µM | 4

Source: publication PMC3579768 (Biochemistry, 2012)
